3 compounds from ChEMBL document CHEMBL2346611, “Preliminary structure-activity relationships and biological evaluation of novel antitubercular indolecarboxamide derivatives against drug-susceptible and drug-resistant Mycobacterium tuberculosis strains” (J Med Chem, 2013) can be followed below.

Format in all cases: functional
Test [1] relates to Mycobacterium tuberculosis. As to the kind of experiment: Antitubercular activity against extensively drug resistant Mycobacterium tuberculosis V2475 by microplate Alamar Blue assay.
Test [2] deals with Mycobacterium tuberculosis. As to the kind of experiment: Antitubercular activity against multi drug resistant Mycobacterium tuberculosis KZN494 by microplate Alamar Blue assay. In a few lines: (§1)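 Mycobacterium tuberculosis strains were used: H37Rv, and clinical strains from KwaZulu-Natal (MDR KZN494 and V2475; XDR TF274 and R506). Growth was read by microplate Alamar Blue assay. MIC is the lowest drug concentration giving at least a 90% reduction of the bacterial growth signal. Values are the average of three individual measurements.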

The subject of test [3] is Mycobacterium tuberculosis. The experiment in a line: Antitubercular activity against extensively drug resistant Mycobacterium tuberculosis R506 by microplate Alamar Blue assay. The essentials:
as §1

In test [4] the test system is Mycobacterium tuberculosis. The experiment in a line: Antitubercular activity against extensively drug resistant Mycobacterium tuberculosis TF274 by microplate Alamar Blue assay. The essentials: as §1

Each structure is given as a SMILES string. Converted amounts (≈) assume the structure as drawn.

With `Cc1cc(C)c2cc(C(=O)NC3CCCCC3)[nH]c2c1`, the MIC90 in test [1] is 0.93 µM (≈ 0.251 µg/mL); in test [2], 3.7 µM (≈ 1 µg/mL); in test [3] it was 0.46 µM (≈ 0.124 µg/mL); in test [4] it was 0.46 µM (≈ 0.124 µg/mL).

For `Cc1cc(C)c2cc(C(=O)NC3CCCCCCC3)[nH]c2c1`, the MIC90 in test [3] stood at 0.0067 µM (≈ 0.002 µg/mL); in test [4] it was 0.026 µM (≈ 0.00776 µg/mL).

As for `Cc1cc(C)c2cc(C(=O)NC3CCCCCC3)[nH]c2c1`, the MIC90 came to 0.11 µM (≈ 0.0313 µg/mL) in test [1], 0.11 µM (≈ 0.0313 µg/mL) in test [2], 0.055 µM (≈ 0.0156 µg/mL) in test [3] and 0.055 µM (≈ 0.0156 µg/mL) in test [4].
